A selection: hits, their analogues and other compounds. The true share with any hit is near 3.7%.
hERG rescue: hERG (human) protection from proarrhythmic block | AID 1511 | hit rate 0.51% among 310,000 | Q12809 | activation (rescue from dofetilide block), less the hit threshold, % at 10 µM | CHO-hERG, FluxOR thallium flux, dofetilide IC70 present;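 active = activation above the mean of controls blocked by dofetilide plus 5 SD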;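 note: thallium influx through hERG after potassium depolarization seen as dye fluorescence rise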
KCNK9 block: inhibitors of human KCNK9 two-pore domain potassium channel | HEK293 KCNK9, FluxOR thallium flux fluorescence; active compounds read low | B-score at 10 µM | hit rate 1.2% among 310,000;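 active = ratio B-score over 3 SD below the library mean, with starting fluorescence within 5 SD of its mean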;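 note: negative B-score means less thallium flux so channel inhibition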
Target sequence (Q9NPC2 whole entry, looked up, the tested form may be a part): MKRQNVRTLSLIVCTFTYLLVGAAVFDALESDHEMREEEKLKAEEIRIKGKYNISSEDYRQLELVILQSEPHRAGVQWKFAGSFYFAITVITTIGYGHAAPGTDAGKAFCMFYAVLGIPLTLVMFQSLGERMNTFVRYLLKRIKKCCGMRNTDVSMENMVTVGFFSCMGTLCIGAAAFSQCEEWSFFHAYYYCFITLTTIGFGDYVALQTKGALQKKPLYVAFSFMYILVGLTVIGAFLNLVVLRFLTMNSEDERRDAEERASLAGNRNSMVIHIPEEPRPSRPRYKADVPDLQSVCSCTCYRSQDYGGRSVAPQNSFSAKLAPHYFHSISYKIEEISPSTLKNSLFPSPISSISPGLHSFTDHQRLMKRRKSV
KCNQ1 block: human KCNQ1 channel inhibition; B-score at 10 µM; hit rate 1.3% among 310,000; P51787; AID 2642; CHO-K1 KCNQ1, FluxOR thallium flux fluorescence; active compounds read high;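 active = compounds whose thallium flux B-score, printed positive for inhibition, exceeds three library SD while starting fluorescence stays within three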;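 note: channel opened by potassium depolarization with thallium stimulus after 20 min compound exposure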
KCNK3 inh: human KCNK3 channel inhibition, primary screen; hit rate 0.84% among 340,000; CHO-KCNK3 thallium flux, FluxOR fluorescence; active compounds read low; B-score at 10 µM; AID 602410;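 active = B-score under library mean minus 4 SD, starting fluorescence ratio at most library mean plus 5 SD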;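 note: more negative B-score means stronger inhibition of thallium flux through KCNK3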
Target sequence (O14649 whole entry, looked up): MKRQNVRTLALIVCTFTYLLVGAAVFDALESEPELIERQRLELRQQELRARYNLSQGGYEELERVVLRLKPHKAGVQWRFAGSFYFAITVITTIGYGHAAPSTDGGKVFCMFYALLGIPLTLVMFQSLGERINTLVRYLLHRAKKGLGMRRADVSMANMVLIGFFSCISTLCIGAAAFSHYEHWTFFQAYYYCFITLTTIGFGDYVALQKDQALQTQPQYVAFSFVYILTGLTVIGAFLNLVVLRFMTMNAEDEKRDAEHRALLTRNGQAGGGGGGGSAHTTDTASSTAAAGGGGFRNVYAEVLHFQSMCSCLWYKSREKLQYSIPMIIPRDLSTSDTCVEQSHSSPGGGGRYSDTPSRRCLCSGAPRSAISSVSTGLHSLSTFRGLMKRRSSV
KCNQ1 pot: potentiators or activators of human KCNQ1 potassium channel; P51787; CHO-K1 KCNQ1, thallium flux FluxOR fluorescence; active compounds read high; B-score at 10 µM; hit rate 0.35% among 310,000; AID 2648;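 active = fluorescence ratio B-score, a plate-corrected score, at least three library SD, with initial intensity B-score within 5 SD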
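assay system = KCNQ1-transfected CHO-K1 cells | medium = assay buffer with matched DMSO | probe or stimulus = depolarizing K+/Tl+ stimulus, K2SO4 and Tl2SO4 each 12.5 mM in 5x stock | dosing = single dose | incubation = dye 90 min, compound 20 min, room temperature | detection = kinetic FluxOR fluorescence, 10 s baseline plus 110 s post-stimulus | evaluation = ratio B score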
Kir21 inh: blocks the mouse Kir2.1 inward-rectifier potassium channel | hit rate 0.85% among 310,000 | P35561 | AID 1672 | B-score at 10 µM | HEK293-Kir2.1, FluxOR thallium flux fluorescence; active compounds read low;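 active = fluorescence ratio B-score at or below minus 3 SD of library scores, with starting-brightness B-score within 2 SD, cut at about -4.2 in these data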;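 note: channel flux triggered by added potassium and thallium sulfate stimulus; B-score of peak minus minimum fluorescence over baseline after thallium stimulus; more negative B-score means stronger Kir2.1 block with less thallium influx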
KCNK9 inh conf: confirmation of human KCNK9 potassium channel inhibitors; HEK293 KCNK9 cells, FluxOR thallium flux fluorescence; shares compounds with KCNK9 block; hit rate 43% among 4,900; inhibition, % at 10 µM; AID 492992;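 active = thallium signal inhibited by more than 5 SD of the compound-free buffer control wells, on both duplicate plates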;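 note: 0% = assay buffer control wells without compound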
Kir2-1 spec: selectivity of KCNK9 modulators against mouse Kir2.1; Kir2.1 cells, FluxOR thallium flux fluorescence; inhibition, % at 10 µM; hit rate 4% among 4,900; shares compounds with KCNK9 block; AID 492993;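 active = thallium signal drop more than 5 SD beyond the mean of the no-compound control wells, seen in both duplicate plates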;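 note: signal is fluorescence rise after thallium addition divided by baseline fluorescence; plate controls were assay buffer only for no effect and full block by chlorpromazine control for full effect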
KCNK9 uninduced: non-induced cell nonspecific activity of KCNK9 modulators | shares compounds with KCNK9 block | non-induced KCNK9-HEK293, FluxOR thallium flux | inhibition, % at 10 µM | hit rate 40% among 4,900;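 active = thallium signal drop beyond 5 SD of the untreated control mean, on both duplicate plates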;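 note: plate controls were buffer only IC0 wells for no effect and SID17386958 at its maximal inhibitory level for full effect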
KCNK3 inh conf: human KCNK3 channel inhibition, confirmation assay. shares compounds with KCNK3 inh. ratio percent of control, % at 10 µM. AID 651638. CHO-KCNK3 thallium flux, FluxOR fluorescence; 0% buffer, 100% carvedilol maximal block. hit rate 99% among 2,400;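 active = ratio percent of control, averaged over triplicates, above buffer control mean plus 5 SD, cut at about 64% in these data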;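 note: ratio is the fluorescence rise from min to max over baseline after thallium stimulus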
KCNK3 uninduced: KCNK3 inhibitor counter-screen hit in non-induced cells. thallium flux ratio (lower = more inhibition) at 10 µM. shares compounds with KCNK3 inh. hit rate 40% among 2,400. non-induced KCNK3 parental cells, FluxOR thallium flux; active compounds read low;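 active = thallium flux ratio, averaged over three wells, more than 5 SD below the buffer control mean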;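 note: host cells are CHO cells without KCNK3 induction; ratio is peak minus trough fluorescence over baseline then normalized to buffer controls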
An asterisk follows results filed as active; i = inactive; x = no result shown; ! = not confirmed by another sample.

SMILES	hERG rescue	KCNK9 block	KCNQ1 block	KCNK3 inh	KCNQ1 pot	Kir21 inh	KCNK9 inh conf	Kir2-1 spec	KCNK9 uninduced	KCNK3 inh conf	KCNK3 uninduced
COc1cc(/C=C2\C(=N)N3N=C(S(C)(=O)=O)SC3=NC2=O)cc(OC)c1OCCOc1ccc(C)cc1	-33.2	i	i	-12.1*	i	-0.23	i	i	i	99.0*	0.136*
CC1(C)CC(=O)C2=C(C1)c1c(ccc3ccccc13)NC2c1ccc(Br)o1 (centres undefined)	-12.3	i	i	-10.4*	i	-0.72	x	x	x	113.3*	i
Cc1cc(NC(=S)N(CCN2CCCCC2)Cc2ccco2)ccc1Cl	-12.7	-8.19*	i	-11.4*	i	1.67	25.0%*	i	27.5%*	108.0*	i
COc1ccc(S(=O)(=O)N2CCCCCC2)cc1C(=O)Nc1ccc(C(=O)N(C)C)cc1	x	x	x	i	x	x	x	x	x	x	x
COCCn1c(SCCOc2ccccc2)nc2ccccc2c1=O	-11.2	-10.7*	i	-9.03*	i	-2.28	37.5%*	i	46.5%*	114.3*	0.143*
O=C(CSc1nc2[nH]ncc2c(=O)n1-c1ccc(Cl)c(Cl)c1)NCc1ccccc1Cl	-18.9	-8.18*	i	-12.2*	i	0.02	48.5%*	i	33.5%*	128.3*	0.141*
CCOc1ccccc1OCCCC(=O)N(CC)CC(=O)Nc1ccc(NC(C)=O)cc1	-14.2	i	i	i	i	0.73	x	x	x	x	x
O=C(Nc1cccc(-c2cc3ccccc3oc2=O)c1)c1ccc(Br)o1	-10.6	-8.67*	i	-10.7*	i	1.04	33.5%*	i	i	121.3*	0.15*
COCCOC(=O)C1=C(C)N=C2SCCC(=O)N2C1c1cccc(Br)c1 (centres undefined)	-14.5	i	i	-9.26*	i	-1.99	x	x	x	111.7*	i
Cc1noc(C)c1COc1ccccc1C(=O)NCCc1ccc(Cl)cc1	-15.2	-20.4*	i	-9.35*	i	-5.02	63.0%*	i	35.0%*	81.3*	i
COc1ccc(OC)c(/C=C2/Sc3ccccc3C2=O)c1	-7.3	-7.17*	i	-10.5*	i	-0.1	x	x	x	109.7*	0.117*
COc1ccc2nc(NC(=O)Nc3ccccc3)sc2c1	-7.4	i	i	i	i	0.05	x	x	x	x	x
C/C(=N\Nc1cc(C)nc(-c2ccccc2)n1)c1cccc([N+](=O)[O-])c1	-5.4	-10.9*	i	-9.71*	i	-0.05	50.0%*	i	32.0%*	103.0*	i
CCCS(=O)(=O)N1CCCC(C(=O)N2CCCCC2)C1 (centres undefined)	-5.8	i	i	i	i	1.55	x	x	x	x	x
CC(O)CNCCNCc1c(OCc2ccccc2)ccc2ccccc12 (centres undefined)	-14.1	i	i	i	i	-4.08	x	x	x	x	x
COc1ccc(C(=O)C2CCCN(C(=O)c3cc(C(C)C)no3)C2)cc1F (centres undefined)	-5.2	i	i	i	i	-0.01	i	i	i	x	x
COC(=O)c1ccccc1SC(CC(=O)c1ccccc1)c1ccc(F)cc1 (centres undefined)	-12.7	-13.1*	i	i	i	0.71	49.0%*	i	55.5%*	114.3*	i
CCN(CC)C(=O)Oc1cc2c(-c3cc4cccc(OC)c4o3)cc(=O)oc2cc1C	-16.5	-20.7*	i	-13.9*	i	1.13	77.0%*	i	i	101.3*	i
Cc1ccc(NC(=S)N(CCN2CCOCC2)Cc2cc3cc4c(cc3[nH]c2=O)OCO4)cc1	-11.9	i	i	-10.6*	i	0.02	x	x	x	92.3*	i
Cc1onc(-c2c(F)cccc2Cl)c1C(=O)Nc1nnc(-c2ccccc2)s1	-6.0	i	i	i	i	0	x	x	x	x	x
O=C(CCN1C(=O)/C(=C/c2ccccc2Cl)SC1=S)Nc1ccccc1C(=O)O	-25.9	i	i	i	i	-2.99	i	i	i	x	x
Cc1ccc(NC(=O)C2CCN(S(=O)(=O)c3ccc4c(c3)C(C)(C)C(=O)N4C)CC2)c(C)c1	-16.4	i	i	i	i	0	x	x	x	x	x
O=C(Nc1ccccc1N1CCN(c2ccc(F)cc2)CC1)c1ccccc1	-3.8	-10.3*	i	-13.9*	i	-1.54	i	i	29.0%*	124.7*	0.148*
Fc1ccc(C2CC(c3cccs3)=NN2c2ccccc2)cc1 (centres undefined)	-15.8	-9.83*	i	-8.89*	i	0.35	58.5%*	i	38.5%*	104.0*	0.147*
C=C1c2cccc(C(F)(F)F)c2O[C@H](C(=O)OCC)[C@H]1OC	x	x	x	i	x	x	x	x	x	x	x
SMILES	hERG rescue	KCNK9 block	KCNQ1 block	KCNK3 inh	KCNQ1 pot	Kir21 inh	KCNK9 inh conf	Kir2-1 spec	KCNK9 uninduced	KCNK3 inh conf	KCNK3 uninduced
COc1ccc(NC(=O)NNC(=O)c2ccc3ccccc3c2)cc1OC	-10.8	i	i	i	i	-0.96	x	x	x	x	x
CN(C)CCC(C(=O)c1ccccc1)c1cccnc1 (centres undefined)	x	x	x	i	x	x	x	x	x	x	x
CCOc1ncccc1C(=O)OCC(=O)Nc1ccc(C(C)C)cc1	-12.6	i	i	i	i	-1.54	x	x	x	x	x
CN(CC(=O)Nc1cc(Cl)cc(Cl)c1)Cc1cccs1	-3.5	-14.2*	i	-13*	i	-2.25	63.0%*	i	44.0%*	122.0*	0.158*
Cc1cc(Br)ccc1NC(=O)CN1C(=O)C2CC=CCC2C1=O (centres undefined)	x	x	x	i	x	x	x	x	x	x	x
COc1ccccc1Oc1ccc(S(=O)(=O)N2CCCCC2C)cc1 (centres undefined)	-11.6	i	i	-11.6*	i	0.63	x	x	x	108.3*	0.16*
Fc1ccc(C(c2nnnn2C2CCCC2)N2CCc3ccccc32)cc1 (centres undefined)	-11.8	-9.51*	i	-9.31*	i	-0.24	37.5%*	i	46.5%*	107.3*	i
O=C(O)CN1C(=O)/C(=C\c2cc(Br)ccc2OCc2ccc(Cl)cc2Cl)SC1=S	-12.8	i	i	i	i	1.07	x	x	x	x	x

Source: PubChem (Johns Hopkins Ion Channel Center)
